Source: PMC11246720 (Journal of the American Chemical Society, 2023)
Changes are numbered by the printed parent chain.

Columns and labels:
MAGE-A4 C80A [1] = molecular target: T1, MAGE-A4 C80A (Homo sapiens, UniProt P43358, C80A); assay: MALDI-MS covalent modification of MAGE-A4 C80A mutant; assay type: binding
T1 sequence (P43358 1-317 C80A): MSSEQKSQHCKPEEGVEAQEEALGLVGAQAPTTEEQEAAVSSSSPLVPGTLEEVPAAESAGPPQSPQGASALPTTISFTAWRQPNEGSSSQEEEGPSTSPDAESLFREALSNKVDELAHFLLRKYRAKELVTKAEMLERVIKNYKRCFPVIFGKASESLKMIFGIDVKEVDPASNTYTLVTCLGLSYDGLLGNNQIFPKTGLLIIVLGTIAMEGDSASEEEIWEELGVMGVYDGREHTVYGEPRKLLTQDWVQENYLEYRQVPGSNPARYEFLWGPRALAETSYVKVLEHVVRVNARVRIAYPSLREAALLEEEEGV
Procedure, shortened: (§1)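 MAGE-A4 wild type or its C80A mutant was incubated with each peptide, and the intact protein was analysed by MALDI-MS for covalent adducts. L-Ala and D-Ala variants of each peptide, in which the dehydroalanines are replaced, were run in parallel.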

RAD18-MAGE-A4 complex = molecular target: T2, RAD18-MAGE-A4 complex (Homo sapiens, UniProt P43358); assay: Co-immunoprecipitation of the RAD18-MAGE-A4 complex in cell lysates; details: 10 μM peptides
T2 sequence (P43358 1-317): T1 sequence (P43358 1-317 C80A) with A80C
Procedure, shortened: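 Read-out is Western blotting of MAGE-A4 co-immunoprecipitated with RAD18 from cell lysates. Peptides were tested at 10 μM, alongside a peptide included as a negative control.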

MAGE-A4 [2] = molecular target: T3, MAGE-A4 (Homo sapiens, UniProt P43358); assay: Mass dilution TR-FRET assay for kinetic parameters; assay type: binding
T3 sequence (P43358 1-317): T1 sequence (P43358 1-317 C80A) with A80C

MAGE-A4 [3] = molecular target: T3, MAGE-A4; assay: TR-FRET between AF647-MTP-1 and MAGE-A4; assay type: binding
Procedure, shortened: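 Time-dependent TR-FRET measured displacement of AF647-labelled MTP-1 peptide tracer from MAGE-A4 (and from MAGE-A4 C80A) by covalent peptides. IC50 values were calculated from the resulting TR-FRET curves.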

MAGE-A4 C80A [4] = molecular target: T1, MAGE-A4 C80A; assay: TR-FRET between AF647-MTP-1 and MAGE-A4 C80A; assay type: binding; details: TR-FRET vs AF647-MTP-1
MAGE-A4 [5] = molecular target: T3, MAGE-A4; assay: MALDI-MS covalent modification of MAGE-A4; assay type: binding
Procedure, shortened: as §1

covalent modification of MAGE-A4 C80A mutant (MAGE-A4 C80A [1]): did not label
disruption of MAGE-A4 pulldown with RAD18 (RAD18-MAGE-A4 complex): able to disrupt MAGE-A4 pulldown
Ki (MAGE-A4 [2]): 7.3 ± 1.1 nM
inactivation efficiency (kinact/KI) (MAGE-A4 [2]): 8.17e+06 ± 867000 M⁻¹ s⁻¹
kinact (MAGE-A4 [2]): 3.4 ± 0.3 min⁻¹
IC50 (MAGE-A4 [3]; after 1 hour): 9 nM
covalent modification of MAGE-A4 (MAGE-A4 [5]): modify MAGE-A4
Substance: MCP1
change in potency over time (MAGE-A4 [3]; time-dependent TR-FRET): small yet significant increases in potency over time
IC50 / activity in the presence of MAGE-A4 C80A (MAGE-A4 C80A [4]): fell in between those of their L- and D-Ala mutants
